Screens: PubChem, several laboratories
LANA-H2A inh: blockers of LANA interaction with H2A/H2B – biochemical, FP readout, HTS, primary screen | Protein LANA1 (Human herpesvirus 8 type P (isolate GK18)), Q9QR71 | cell-free LANA-H2A/H2B peptide, fluorescence polarization | inhibition, % (no concentration beside the values) | 320,000 tested, 0.6% active; in the data active = inhibition mostly above about 10%, no sharp cut-off; inactive = mostly below about 6.7%
zfTRPN1 agonist: zebrafish TRPN1 channel agonists, primary screen, cell-based, HEK293, calcium fluorescence | transient receptor potential cation channel N1 (TRPN1/NompC), Danio rerio | HEK293 zebrafish TRPN1-YFP, Fluo-8 calcium fluorescence; 100% = response to 87 µM carbachol | activation, % at 3 µM | 220,000 tested, 0.18% active | AID 1424, 2008;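 active = activation above its plate's cutoff, the mean activation of test wells on that plate plus 3 SD, cut at about 19% in these data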;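 also: 0% = DMSO alone and 100% = 87 µM carbachol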
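System: zebrafish TRPN1-YFP in HEK293 cells / Dosing: 3 µM single point / Timing: dye loading 1 h at 37 °C, then 30 min room temperature / Signal: Fluo-8 calcium fluorescence, excitation 470-495 nm, emission 515-575 nm / Read-out basis: percent activation from peak over basal fluorescence ratio, control-normalized / Control set: high carbachol 87 µM, low DMSO alone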
TRPML3 ag: human TRPML3 channel agonists, primary screen, cell-based, HEK293 TRPML3-YFP, Fluo-8 calcium fluorescence, 3 µM | Mucolipin-3 (Homo sapiens), Q8TDD5 | 100% = the carbachol control signal | activation, % at 3 µM | 220,000 tested, 0.29% active | AID 1448, 2008;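 active = activation above its plate's cutoff, the mean activation of the plate's test wells plus 3 SD, cut at about 12% in these data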;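 also: 0% = DMSO only wells and 100% = carbachol wells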
Target sequence (Q8TDD5 whole entry, looked up): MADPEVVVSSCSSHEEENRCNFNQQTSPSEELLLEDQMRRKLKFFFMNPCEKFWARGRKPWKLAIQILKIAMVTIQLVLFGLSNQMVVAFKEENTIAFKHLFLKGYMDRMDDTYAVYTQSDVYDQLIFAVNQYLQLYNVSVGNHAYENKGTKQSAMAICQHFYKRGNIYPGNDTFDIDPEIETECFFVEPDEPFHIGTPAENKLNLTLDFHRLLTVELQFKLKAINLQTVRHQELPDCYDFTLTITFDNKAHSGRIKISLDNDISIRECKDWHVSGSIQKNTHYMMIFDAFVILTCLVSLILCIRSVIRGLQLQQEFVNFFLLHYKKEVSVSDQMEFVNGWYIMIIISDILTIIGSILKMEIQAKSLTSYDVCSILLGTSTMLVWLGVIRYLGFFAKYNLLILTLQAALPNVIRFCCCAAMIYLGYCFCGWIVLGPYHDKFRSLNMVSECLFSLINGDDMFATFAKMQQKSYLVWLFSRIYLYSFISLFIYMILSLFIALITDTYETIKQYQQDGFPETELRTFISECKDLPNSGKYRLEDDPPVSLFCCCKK
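Material: HEK293 cells stably carrying human TRPML3-YFP; compound dosing: single dose, 3 µM final nominal compound, 0.3% DMSO final; incubation: 1-h 37 °C dye load, 5-s basal, 120-s post-compound reads; technique: Fluo-8 intracellular calcium fluorescence, excitation 470-495 nm, emission 515-575 nm; read-out basis: percent activation from peak-to-basal fluorescence ratio, scaled between DMSO and carbachol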
TAAR1 ag: human TAAR1 agonists, primary screen, Fluo-8 calcium fluorescence, CHO RD-HGA16 cells | vehicle wells 0%, saturating PEA agonist 100% | AID 624467, 2012 | activation, % at 3 µM | 360,000 tested, 0.99% active | Trace amine-associated receptor 1 (Homo sapiens), Q96RJ0;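 active = activation above the mean activation of all test compounds in the run plus 3 SD, cut at about 38% in these data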
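Test system: RD-HGA16 (CHO) cells co-expressing Gα16 and hTAAR1 / Benchmarks: DMSO vehicle as 0%, PEA at EC100 as 100% / Repeats: no replicates (n 1) / Measure: % activation from peak over basal fluorescence ratio, DMSO-to-PEA scaled / Timing: 17-24 h plating, Fluo-8 75 min 37 °C, 30 min RT / Technique: kinetic Fluo-8 calcium fluorescence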
GPR7 antag: GPR7 receptor antagonists, primary screen, cell-based, fluorescence, single concentration; Neuropeptides B/W receptor type 1 (Homo sapiens), P48145; GPR7-expressing cells, fluorescence antagonist assay; inhibition, % at 4.4 µM; 290,000 tested, 1.1% active; AID 1861, 2009; in the data active = inhibition above about 16%, passing the limit was not always enough;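 also: cells stimulated with the agonist NPW; 0% = agonist with vehicle and 100% = vehicle without agonist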
TAAR1 antagonist: human TAAR1 antagonists, primary screen, Fluo-8 calcium fluorescence, CHO RD-HGA16 cells | Trace amine-associated receptor 1 (Homo sapiens), Q96RJ0 | antagonist | inhibition, % at 3 µM | 360,000 tested, 1.5% active;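 active = inhibition above a per-plate cutoff, the mean inhibition of test compounds on that plate plus 3 SD, cut at about 49% in these data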;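 also: 0% = DMSO plus EC80 beta-PEA response and 100% = DMSO alone without agonist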
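System: CHO RD-HGA16 cells bearing hTAAR1. Reagent: EC80 β-phenethylamine stimulus. Schedule: seeding 17-24 h prior, 75-min 37 °C, 30-min RT dye loading. Signal: Fluo-8 intracellular calcium dye fluorescence, real-time kinetic reads. Read-out: % inhibition from peak post-agonist over basal fluorescence ratio. Benchmarks: vehicle wells and EC80 agonist wells. Replicates: n of 1.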
* hit, by the source's call. Only some compounds are listed: those with a hit (about 3.4% of all), similar ones and a draw of the others.

CCCCCCN1C[C@H](n2cc(C3CC3)nn2)[C@@H](O)C[C@@H]1c1ccc(Cl)cc1 was read as TAAR1 ag 0.5 and TAAR1 antagonist -11.1.
For CC(C)CC(=O)c1c(O)cc(O)c2c1OC1=C(C(=O)C(C)(C)C(=O)C1(C)C)C2CC(C)C (stereo not given) the results were TAAR1 ag -1.1 and TAAR1 antagonist 6.6.
CCOc1ccccc1/C=C(\C#N)C(=O)NC1CC1 was read as LANA-H2A inh -0.1, TAAR1 ag -0.8 and TAAR1 antagonist -19.6.
CC(Oc1cccc(Cl)c1)C(=O)Nc1ccc(S(=O)(=O)NC2=NCCCCC2)cc1 (stereo not given) was read as LANA-H2A inh -3.5, TAAR1 ag 40.4* and TAAR1 antagonist 12.5.
O=C(COc1ccc(/C=N/NC(=O)c2ccccc2)cc1)Nc1ccc([N+](=O)[O-])cc1 was read as LANA-H2A inh -1.9, zfTRPN1 agonist 3.7, TRPML3 ag -0.1, TAAR1 ag 15.7, GPR7 antag -1.8 and TAAR1 antagonist 7.0.
For CC(C)c1[nH]nc2c1C(c1ccc(F)cc1)N(Cc1ccccc1)C2=O (stereo not given) the results were TAAR1 ag -0.1 and TAAR1 antagonist -20.0.
`CN(CC(=O)Nc1ccc(Cl)c(Cl)c1)C(=O)c1cccc2cccnc12` gave LANA-H2A inh 69.8*, TAAR1 ag 27.2 and TAAR1 antagonist 39.4.
Screening CN(C(=O)CN1C(=O)S/C(=C\c2ccc(Cl)cc2)C1=O)C1CCS(=O)(=O)C1 (stereo not given) returned LANA-H2A inh 11.3*, TAAR1 ag 1.2, GPR7 antag 1.9 and TAAR1 antagonist -19.4.
`CCCn1cc(C(=O)Nc2ccc(Oc3cccnc3)cc2)c2ccccc21` gave TAAR1 ag -0.1 and TAAR1 antagonist 17.8.
For COC(=O)C1=C(C)N(Cc2ccc(C(F)(F)F)cc2)C(=NCc2ccccc2C(F)(F)F)NC1c1ccc(C(F)(F)F)cc1 (stereo not given) the results were TAAR1 ag 1.9 and TAAR1 antagonist -13.4.
C[C@@H]1C=CCCO[C@]12C(=O)N(Cc1ccc(Br)cc1)c1cccc(Br)c12 was read as TAAR1 ag -1.4 and TAAR1 antagonist 33.7.
Oc1ccccc1CNc1cnc2ccccc2c1 was read as LANA-H2A inh 20.1*, zfTRPN1 agonist 2.9, TRPML3 ag 1.2, TAAR1 ag 9.4, GPR7 antag -2.5 and TAAR1 antagonist -3.7.
For COc1cc2c(cc1OC)CN(C(=O)CCNC(=O)c1ccccc1Cl)CC2 the results were LANA-H2A inh -1.5, TAAR1 ag 1.4 and TAAR1 antagonist 5.0.
`COC(=O)[C@]1(Cc2ccccc2)N[C@H](CN(C)C(=O)Nc2ccc(C(F)(F)F)cc2)[C@@H]2C(=O)N(C)C(=O)[C@@H]21` gave TAAR1 ag 2.3 and TAAR1 antagonist -5.9.
Screening CC1=C(C(=O)N(C)C)CC(CC(=O)NCCc2ccccn2)C(=O)N1Cc1ccc(F)cc1 (stereo not given) returned TAAR1 ag 41.0* and TAAR1 antagonist -10.1.
OCc1ccc2c(c1)c(-c1ccc3c(c1)OCCO3)c(-c1ccccc1)n2-c1ccccc1 was read as LANA-H2A inh -7.7, TAAR1 ag 4.9 and TAAR1 antagonist 62.0*.
`CC1COC(=O)C(NNc2ccc(Cl)c(Cl)c2)=N1` (stereo not given) gave LANA-H2A inh 7.0, zfTRPN1 agonist 1.5, TRPML3 ag -1.1, TAAR1 ag 23.6, GPR7 antag 19.0* and TAAR1 antagonist 4.7.
Screening COC(=O)c1cccc(NC(=O)CC2C(=O)NCCN2C(=O)Nc2ccccc2)c1 (stereo not given) returned LANA-H2A inh 188.5*, TAAR1 ag 0.9, GPR7 antag 4.7 and TAAR1 antagonist -19.4.
`O=C(C1CCC(CNS(=O)(=O)c2cccc3nsnc23)CC1)N1CC=C(c2ccccc2)CC1` (stereo not given) gave LANA-H2A inh 2.7, zfTRPN1 agonist 0.0, TRPML3 ag -0.3, TAAR1 ag -1.1, GPR7 antag -7.1 and TAAR1 antagonist -18.5.
For CCC1(c2ccc(OC)cc2)NC(=O)N(CC(=O)N2CCc3ccccc32)C1=O (stereo not given) the results were TAAR1 ag 63.5* and TAAR1 antagonist 32.8.
`CCN(CC(=O)Nc1ccccc1C(F)(F)F)C(=O)c1ccccc1Sc1ccccc1C#N` gave LANA-H2A inh -0.6, TAAR1 ag 3.6 and TAAR1 antagonist 4.5.
`CCCCc1c(-c2ccccc2OC)ncn1Cc1ccccc1F` gave TAAR1 ag 2.3 and TAAR1 antagonist -9.3.
Nc1c(C(=O)c2ccc(Cl)cc2)sc2nsc(SCCN3CCOCC3)c12 was read as LANA-H2A inh -6.8, zfTRPN1 agonist 23.1*, TRPML3 ag 10.9, TAAR1 ag 6.9, GPR7 antag 15.7 and TAAR1 antagonist 1.6.
For Cc1ccc(-c2cc(C(=O)Nc3ccccc3C)c3ccccc3n2)o1 the results were LANA-H2A inh -1.3, zfTRPN1 agonist -0.2, TRPML3 ag 1.2, TAAR1 ag 11.7, GPR7 antag -3.3 and TAAR1 antagonist 18.3.
For O=C(NC(=S)NCc1ccccc1)C1CC1 the results were LANA-H2A inh 16.1*, zfTRPN1 agonist 1.1, TRPML3 ag 0.1, TAAR1 ag 0.3, GPR7 antag -12.8 and TAAR1 antagonist 2.4.
Screening Cc1cc(Br)ccc1NC(=O)CN(C)C(=O)C1CCN(c2ncnc3sc(C)c(C)c23)CC1 returned TAAR1 ag 11.6 and TAAR1 antagonist 56.8*.
`O=C(O)CCCCN1C(=O)C=CC1=O` gave TAAR1 ag 1.5 and TAAR1 antagonist -17.0.
For COc1ccccc1CNc1ccc2c(c1)OC[C@H](CC(C)C)NS2(=O)=O the results were TAAR1 ag 4.3 and TAAR1 antagonist 32.6.
